The text below walks through data of publication PMC6527342 (Journal of chemical information and modeling, 2018).

The structures appear in SMILES notation.

The MIC is the smallest concentration in the dilution series that meets the test's criterion for growth inhibition.

Type in all cases: cell-based
Common to all, as to conditions: read-out: MIC of ceftazidime

Experiment [1] concerns Escherichia coli DH10B cells expressing NDM-1. The experiment can be described thus: MIC assay, E. coli DH10B cells expressing NDM-1.
Experiment [2] relates to Escherichia coli DH10B cells expressing IMP-1. The experiment can be described thus: MIC assay, E. coli DH10B cells expressing IMP-1.
Experiment [3] deals with Escherichia coli DH10B cells expressing VIM-2. The experiment in a line: MIC assay, E. coli DH10B cells expressing VIM-2.
The subject of experiment [4] is Escherichia coli DH10B cells not expressing any MBL. The experiment in a line: MIC assay, E. coli DH10B control cells not expressing any MBL. The essentials:
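Ceftazidime MIC was measured in complex medium against E. coli DH10B carrying no MBL. This strain served as the control for DH10B expressing NDM-1, IMP-1 or VIM-2.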

As for `CC(C)(O/N=C(\C(=O)N[C@@H]1C(=O)N2C(C(=O)[O-])=C(C[n+]3ccccc3)CS[C@H]12)c1csc(N)n1)C(=O)O` [ceftazidime], the MIC in experiment [1] amounted to 256 µg/mL; in experiment [2], 512 µg/mL; in experiment [3], 32 µg/mL; in experiment [4], 0.5 µg/mL.
